The text below walks through data of ChEMBL document CHEMBL4014271, “Trimeric and Tetrameric A-Type Procyanidins from Peanut Skins” (2017).

Common to all, as to type: functional
Test [1] relates to RAW264.7. The experiment in a line: Anti-inflammatory activity in mouse RAW264.7 cells assessed as inhibition of LPS-induced TNFalpha secretion at 50 ug/ml preincubated for 1 hr followed by LPS stimulation for 23 hrs by ELISA relative to control. Put shortly: (§1)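 RAW264.7 murine macrophages were grown in DMEM with 10% FBS at 37 °C in 5% CO2 and seeded at 5 × 10^5 to 80−90% confluence. Procyanidins in sterile water were added at 10, 50 or 100 μg/mL for 1 h. LPS (E. coli 0111:B4, 1 μg/mL) followed for 23 h. TNF-α in the collected medium was measured by ELISA and reported as % inhibition of LPS-dependent secretion.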
In general terms: ELISA stands for enzyme-linked immunosorbent assay.

The test system of test [2] is RAW264.7. The experiment in a line: Anti-inflammatory activity in mouse RAW264.7 cells assessed as inhibition of LPS-induced TNFalpha secretion at 10 ug/ml preincubated for 1 hr followed by LPS stimulation for 23 hrs by ELISA relative to control. A digest of the protocol:
as §1

Test [3] concerns RAW264.7. The experiment in a line: Anti-inflammatory activity in mouse RAW264.7 cells assessed as inhibition of LPS-induced TNFalpha secretion at 100 ug/ml preincubated for 1 hr followed by LPS stimulation for 23 hrs by ELISA relative to control. A digest of the protocol:
as §1

The source made the active and inactive calls. No cut-off for these calls is given here.

For orientation: inhibition means the relative decrease from the control value, in per cent.

Regarding `Oc1cc(O)c2c(c1)O[C@@]1(c3ccc(O)c(O)c3)Oc3cc(O)c4c(c3[C@@H]2[C@H]1O)O[C@@]1(c2ccc(O)c(O)c2)Oc2cc(O)c3c(c2[C@@H]4[C@H]1O)O[C@H](c1ccc(O)c(O)c1)[C@@H](O)C3`, the inhibition at 50 µg/mL in test [1] is 78.8%. In test [2], the inhibition at 10 µg/mL is 6.28%. The inhibition at 100 µg/mL in test [3] was determined as 100%.
In the case of `Oc1cc(O)c2c(c1)O[C@@]1(c3ccc(O)c(O)c3)Oc3cc(O)c4c(c3[C@@H]2[C@H]1O)O[C@H](c1ccc(O)c(O)c1)[C@H](O)[C@H]4c1c(O)cc2c(c1O)C[C@H](O)[C@@H](c1ccc(O)c(O)c1)O2`, in test [1], the inhibition at 50 µg/mL came to 99.4%. Further, the inhibition at 10 µg/mL in test [2] is 28.6%. The inhibition at 100 µg/mL in test [3] was determined as 100%.
With `Oc1cc(O)c2c(c1)O[C@@]1(c3ccc(O)c(O)c3)Oc3cc(O)c4c(c3[C@@H]2[C@H]1O)O[C@H](c1ccc(O)c(O)c1)[C@@H](O)C4`, the inhibition entry in test [3] was “inactive”.
Regarding `Oc1cc(O)c2c(c1)O[C@@]1(c3ccc(O)c(O)c3)Oc3cc(O)c4c(c3[C@@H]2[C@H]1O)O[C@H](c1ccc(O)c(O)c1)[C@H](O)[C@H]4c1c(O)cc2c(c1O)[C@@H]1c3c(cc(O)c4c3O[C@H](c3ccc(O)c(O)c3)[C@@H](O)C4)O[C@](c3ccc(O)c(O)c3)(O2)[C@@H]1O`, the inhibition at 50 µg/mL in test [1] was found to be 71.2%. The inhibition at 10 µg/mL in test [2] was 4.26%. The inhibition at 100 µg/mL in test [3] was 98.6%.
With `Oc1cc(O)c2c(c1)O[C@@]1(c3ccc(O)c(O)c3)Oc3cc(O)c4c(c3[C@@H]2[C@H]1O)O[C@H](c1ccc(O)c(O)c1)[C@H](O)[C@H]4c1c(O)cc2c(c1O)[C@@H]1c3c(cc(O)c4c3O[C@H](c3ccc(O)c(O)c3)[C@H](O)C4)O[C@](c3ccc(O)c(O)c3)(O2)[C@@H]1O`, in test [1], the inhibition at 50 µg/mL was 100%. The inhibition at 10 µg/mL in test [2] was determined as 82.2%. Besides, the inhibition at 100 µg/mL in test [3] stood at 100%.
Turning to `Oc1cc(O)c2c(c1)O[C@H](c1ccc(O)c(O)c1)[C@H](O)[C@H]2c1c(O)cc2c(c1O)[C@@H]1c3c(cc(O)c4c3O[C@H](c3ccc(O)c(O)c3)[C@@H](O)C4)O[C@](c3ccc(O)c(O)c3)(O2)[C@@H]1O`, the inhibition at 50 µg/mL in test [1] amounted to 89.7%. Moreover, the inhibition at 10 µg/mL in test [2] was determined as 0%. In addition, the inhibition at 100 µg/mL in test [3] stood at 100%.
For `Oc1cc(O)c2c(c1)O[C@@H](c1ccc(O)c(O)c1)[C@@H](O)[C@H]2c1c(O)cc(O)c2c1O[C@@]1(c3ccc(O)c(O)c3)Oc3cc(O)c4c(c3[C@@H]2[C@H]1O)O[C@H](c1ccc(O)c(O)c1)[C@@H](O)C4`, the inhibition entry in test [3] is “inactive”.
